The test system of experiment [1] is SK-N-MC. Put plainly: Antiproliferative activity against human SK-N-MC cells measured after 72 hrs at 37 degC by MTT assay. It counts as functional, cell-based. The method in brief:
(§1)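 Cells seeded and left to attach 24 h, then exposed to control medium or chelator for 72 h at 37 °C; proliferation read by MTT assay.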

In experiment [2] the test system is SK-N-MC. The experiment is described as follows: Inhibition of cellular iron uptake in human SK-N-MC cells assessed as iron uptake at 25 uM for 3 hrs at 37 degC relative to control. It counts as functional. Set-up: scale not given: the % may be the effect or the level left. The method in brief:
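59Fe-transferrin (0.75 µM) given to cells 3 h at 37 °C with or without chelator (25 µM); washed four times on ice, internalized 59Fe measured and expressed as % of control. Mean ± SD of three experiments with three determinations each.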

Another experiment concerns MRC5. Put plainly: Antiproliferative activity against human MRC5 cells measured after 72 hrs at 37 degC by MTT assay. It counts as functional, cell-based. The conditions noted are these: MRC5, 72 h. Put shortly: as §1
In general terms: Formazan colour is commonly taken as a measure of viable cells.

The subject of experiment [3] is SK-N-MC. The experiment is described as follows: Induction of cellular iron mobility in human SK-N-MC cells assessed as iron release at 25 uM for 3 hrs at 37 degC. Type of experiment: functional. Put shortly:
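Cells prelabeled with 59Fe-transferrin (0.75 µM) 3 h at 37 °C, washed four times with ice-cold PBS, then given control medium or chelator (25 µM) 3 h at 37 °C; released 59Fe expressed as % of intracellular 59Fe. Mean ± SD, three experiments, triplicate determinations.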

A word on the IC50: it is the concentration at which inhibition is half-maximal. Regarding `CCNC(=S)N/N=C(/c1ccc(OC)cc1)c1cccc(C)n1`, the 50% inhibitory concentration (IC50) with SK-N-MC [1] and with MRC5 was > 6.25 µM in each case. Besides, the Activity in the experiment on SK-N-MC [2] turned out to be 14%; in the experiment on SK-N-MC [3] it was 15%.

With `CNC(=S)N/N=C(/c1ccc(OC)c(OC)c1)c1cccc(C)n1`, the IC50 in the experiment with SK-N-MC [1] and in the experiment on MRC5 was > 6.25 µM each time. Also, the Activity in the experiment with SK-N-MC [2] was found to be 14%; in the experiment with SK-N-MC [3], 21%.

On to `COc1ccc(/C(=N/NC(N)=S)c2cccc(C)n2)cc1OC`, for which the IC50 in the experiment with SK-N-MC [1] and in the experiment with MRC5 was > 6.25 µM each time. Further, the Activity in the experiment on SK-N-MC [2] turned out to be 14%; with SK-N-MC [3], 21%.

`CC(=O)N(O)CCCCCNC(=O)CCC(=O)N(O)CCCCCNC(=O)CCC(=O)N(O)CCCCCN` [DEFEROXAMINE] returned a half-inhibitory concentration (IC50) with SK-N-MC [1] of 21.6 µM. Besides, in the experiment with SK-N-MC [2], the Activity was determined as 80%.

As for `COc1ccc(/C(=N/NC(=S)N(C)C)c2cccc(C)n2)cc1`, the IC50 in the experiment with SK-N-MC [1] is 2.2 µM; in the experiment with MRC5, > 6.25 µM. Moreover, the Activity was found to be 14% in the experiment with SK-N-MC [2] and 15% in the experiment with SK-N-MC [3].

In the case of `COc1ccc(/C(=N/NC(=S)Nc2ccccc2)c2cccc(C)n2)cc1OC`, the IC50 is 0.62 µM with SK-N-MC [1] and 2.11 µM in the experiment with MRC5. Besides, the Activity in the experiment with SK-N-MC [2] came to 58%; in the experiment on SK-N-MC [3], 21%.

Take `COc1ccc(/C(=N/NC(=S)N(C)C)c2cccc(C)n2)cc1OC`: the results for the IC50 in the experiment with SK-N-MC [1] and with MRC5 were 2.48 µM and > 6.25 µM, respectively. Also, the Activity amounted to 14% with SK-N-MC [2] and 41% with SK-N-MC [3].

For `CCNC(=S)N/N=C(/c1ccccc1)c1cccc(C)n1`, the IC50 was 0.88 µM with SK-N-MC [1] and > 6.25 µM in the experiment with MRC5. In addition, the Activity in the experiment on SK-N-MC [2] amounted to 14%; with SK-N-MC [3], 9%.

Turning to `Cc1cccc(/C(=N\NC(N)=S)c2ccccc2)n1`, the IC50 in the experiment with SK-N-MC [1] and in the experiment on MRC5 was > 6.25 µM each time. Also, the results for the Activity in the experiment with SK-N-MC [2] and in the experiment on SK-N-MC [3] were 14% and 9%, respectively.

Take `COc1ccc(/C(=N/NC(=S)Nc2ccccc2)c2cccc(C)n2)cc1`: the IC50 in the experiment on SK-N-MC [1] is 1.75 µM; in the experiment on MRC5, 3.81 µM. Also, the figures for the Activity in the experiment on SK-N-MC [2] and in the experiment with SK-N-MC [3] were 58% and 15%, respectively.

Consider `CN(C)C(=S)NN=C(c1ccccn1)c1ccccn1`, for which the Activity with SK-N-MC [2] turned out to be 5%.

In the case of `C=CCNC(=S)N/N=C(/c1ccc(OC)c(OC)c1)c1cccc(C)n1`, the IC50 in the experiment with SK-N-MC [1] and in the experiment on MRC5 was > 6.25 µM each time. Further, the results for the Activity in the experiment on SK-N-MC [2] and in the experiment on SK-N-MC [3] were 14% and 21%, respectively.

In the case of `COc1ccc(/C(=N/NC(N)=S)c2cccc(C)n2)cc1`, the IC50 in the experiment with SK-N-MC [1] and with MRC5 was > 6.25 µM throughout. Further, the Activity is 14% with SK-N-MC [2] and 15% in the experiment on SK-N-MC [3].

Turning to `C=CCNC(=S)N/N=C(/c1ccccc1)c1cccc(C)n1`, the concentration for half-maximal inhibition (IC50) with SK-N-MC [1] and in the experiment with MRC5 was > 6.25 µM in each case. Further, the Activity in the experiment with SK-N-MC [2] was 14%; in the experiment with SK-N-MC [3] it was 9%.

Turning to `Cc1cccc(/C(=N\NC(=S)N(C)C)c2ccccc2)n1`, the values for the IC50 in the experiment with SK-N-MC [1] and in the experiment on MRC5 were 0.009 µM and 0.021 µM, respectively. Moreover, the Activity with SK-N-MC [2] was 14%; in the experiment on SK-N-MC [3] it was 9%.

As to `C=CCNC(=S)N/N=C(/c1ccc(OC)cc1)c1cccc(C)n1`, the half-maximal inhibitory concentration (IC50) in the experiment with SK-N-MC [1] and with MRC5 was > 6.25 µM each time. The Activity in the experiment with SK-N-MC [2] worked out at 14%; in the experiment on SK-N-MC [3], 15%.

`Cc1cccc(/C(=N\NC(=S)Nc2ccccc2)c2ccccc2)n1`: the IC50 in the experiment with SK-N-MC [1] is 2.8 µM; in the experiment with MRC5 it was > 6.25 µM. The Activity amounted to 58% in the experiment with SK-N-MC [2] and 9% with SK-N-MC [3].

For `CNC(=S)N/N=C(/c1ccc(OC)cc1)c1cccc(C)n1`, the IC50 in the experiment with SK-N-MC [1] and with MRC5 was > 6.25 µM each time. The Activity in the experiment on SK-N-MC [2] stood at 22%; in the experiment on SK-N-MC [3], 42%.

In the case of `CNC(=S)N/N=C(/c1ccccc1)c1cccc(C)n1`, the 50% inhibitory concentration (IC50) is 5.32 µM in the experiment on SK-N-MC [1] and > 6.25 µM in the experiment on MRC5. The Activity in the experiment with SK-N-MC [2] is listed as 14%; with SK-N-MC [3], 9%.

For the compound `CCNC(=S)N/N=C(/c1ccc(OC)c(OC)c1)c1cccc(C)n1`, the 50% inhibitory concentration (IC50) in the experiment with SK-N-MC [1] and in the experiment with MRC5 was > 6.25 µM throughout. The Activity turned out to be 14% in the experiment on SK-N-MC [2] and 21% in the experiment with SK-N-MC [3].

(Values after ChEMBL document CHEMBL2331246, “Synthesis and biological evaluation of substituted 2-benzoylpyridine thiosemicarbazones: novel structure-activity relationships underpinning their anti-proliferative and chelation efficacy” (Bioorg Med Chem Lett, 2013).)
